Screens from PubChem.
An excerpt weighted towards active compounds, which were near 1.9% of everything screened.
sPLA2-III inh = human group III sPLA2 inhibitors, primary screen, biochemical, QFRET, BODIPY PC-A2 liposome substrate | QFRET BODIPY PC-A2 liposome hydrolysis, fluorescence | 370,000 compounds, 0.56% hits | Group 3 secretory phospholipase A2 (Homo sapiens), Q9NZ20 | inhibition, % at 12.2 µM;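 active = inhibition above mean plus 3 SD of compounds lying within the high and low control bounds, cut at about 19% in these data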;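 also: 0% = median of test compound wells and 100% = no enzyme DMSO wells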
Tb MetRS inh = T. brucei MetRS inhibitors, primary screen, biochemical, luminescence; methionyl-tRNA synthetase (Trypanosoma brucei brucei); purified T. brucei MetRS, ATP depletion, Kinase-Glo luminescence; inhibition, % at 11.9 µM; 360,000 compounds, 0.4% hits; AID 624268, 2012;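 active = inhibition above a per-plate cutoff of the control wells' mean inhibition plus 3 SD, cut at about 5.5% in these data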;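 also: 0% = DMSO wells median and 100% = median of wells with control inhibitor compound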
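Measured by: Kinase-Glo luciferase luminescence reporting remaining unconsumed ATP. Material: purified T. brucei MetRS enzyme. Doses: 11.9 µM compound single dose, 0.9% DMSO. Medium: HEPES buffer containing pyrophosphatase, BSA, spermine, DTT. Times: 15 min preincubation, 2 h reaction, all 25 °C. Reagent: methionine, ATP and bulk E. coli tRNA.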
PLC-gamma1 inh = PLC-gamma1 enzyme inhibitors, primary screen, biochemical, fluorescence, purified enzyme | inhibition, % at 12.2 µM | 1-phosphatidylinositol 4,5-bisphosphate phosphodiesterase gamma-1 (Homo sapiens), P19174 | 370,000 compounds, 0.84% hits | fluorogenic substrate; in the data active = inhibition above about 9.5%
Target sequence (P19174 whole entry, looked up): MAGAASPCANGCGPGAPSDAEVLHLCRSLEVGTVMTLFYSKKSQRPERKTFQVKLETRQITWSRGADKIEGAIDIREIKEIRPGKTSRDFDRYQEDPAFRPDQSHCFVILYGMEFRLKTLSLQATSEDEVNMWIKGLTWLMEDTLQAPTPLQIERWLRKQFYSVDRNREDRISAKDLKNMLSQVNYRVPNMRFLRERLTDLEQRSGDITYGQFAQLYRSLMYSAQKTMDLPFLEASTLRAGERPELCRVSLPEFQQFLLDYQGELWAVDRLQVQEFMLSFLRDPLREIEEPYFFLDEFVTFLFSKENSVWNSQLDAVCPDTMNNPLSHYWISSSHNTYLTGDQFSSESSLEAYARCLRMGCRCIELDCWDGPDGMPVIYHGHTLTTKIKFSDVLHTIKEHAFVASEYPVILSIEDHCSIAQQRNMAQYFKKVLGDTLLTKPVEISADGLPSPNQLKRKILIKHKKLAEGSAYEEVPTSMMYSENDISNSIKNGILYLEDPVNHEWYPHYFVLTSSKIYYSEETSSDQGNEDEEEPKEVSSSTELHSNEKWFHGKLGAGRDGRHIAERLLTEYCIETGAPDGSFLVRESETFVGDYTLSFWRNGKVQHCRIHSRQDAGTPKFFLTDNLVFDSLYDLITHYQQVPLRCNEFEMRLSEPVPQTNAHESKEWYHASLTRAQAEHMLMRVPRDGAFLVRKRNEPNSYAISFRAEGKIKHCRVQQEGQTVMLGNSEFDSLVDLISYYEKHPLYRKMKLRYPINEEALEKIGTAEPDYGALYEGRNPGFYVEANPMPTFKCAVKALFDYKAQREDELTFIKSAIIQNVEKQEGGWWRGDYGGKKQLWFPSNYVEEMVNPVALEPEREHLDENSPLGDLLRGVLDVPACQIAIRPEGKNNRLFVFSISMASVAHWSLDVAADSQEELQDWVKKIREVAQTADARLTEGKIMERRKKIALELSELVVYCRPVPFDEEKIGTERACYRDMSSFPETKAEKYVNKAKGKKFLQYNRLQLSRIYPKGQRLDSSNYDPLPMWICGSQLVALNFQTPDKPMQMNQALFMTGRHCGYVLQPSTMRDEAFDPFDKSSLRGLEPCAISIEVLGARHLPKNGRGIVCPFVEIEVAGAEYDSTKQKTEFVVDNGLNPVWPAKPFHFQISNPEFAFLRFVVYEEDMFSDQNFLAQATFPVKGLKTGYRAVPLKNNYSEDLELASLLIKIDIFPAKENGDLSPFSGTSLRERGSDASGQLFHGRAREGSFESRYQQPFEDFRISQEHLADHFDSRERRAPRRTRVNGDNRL
PLC-beta3 inh = human PLC-beta3 inhibitors, primary screen, biochemical, fluorescence. 1-phosphatidylinositol 4,5-bisphosphate phosphodiesterase beta-3 (Homo sapiens), Q01970. AID 720704, 2013. 370,000 compounds, 0.18% hits. inhibition, % at 12.2 µM. Purified PLC-beta3, fluorogenic substrate; in the data active = inhibition above about 11%;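 also: 0% = median of compound wells on plate and 100% = full blocker control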
Tb MetRS conf = T. brucei MetRS inhibitors, confirmation, biochemical, luminescence. AID 624412, 2012. T. brucei MetRS enzyme, luminescence (ATP depletion). shares compounds with Tb MetRS inh. 1,400 compounds, 93% hits. inhibition, % at 11.9 µM; in the data active = inhibition above about 7%
Jurkat tox = Jurkat T cell cytotoxicity, cytotoxicity control for T. brucei MetRS inhibitor project, luminescence, high throughput; AID 624413, 2012; Jurkat cells viability, ATP luminescence; 1,400 compounds, 12% hits; inhibition, % at 8.3 µM; shares compounds with Tb MetRS inh; in the data active = inhibition above about 15%;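 also: 0% = vehicle and 100% = reference inhibitor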
TbMetRS FP orth = T. brucei MetRS inhibitors, orthogonal assay for T. brucei MetRS inhibitor project, biochemical, fluorescence polarization | inhibition, % at 11.9 µM | AID 651607, 2012 | 1,400 compounds, 44% hits | purified T. brucei MetRS | shares compounds with Tb MetRS inh; in the data active = inhibition above about 17%;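 also: 0% = vehicle wells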
* marks the source's active call; other numbers are inactive results; i = inactive; x = no result shown.

SMILES | sPLA2-III inh | Tb MetRS inh | PLC-gamma1 inh | PLC-beta3 inh | Tb MetRS conf | Jurkat tox | TbMetRS FP orth
COc1ccc(S[C@]2(C(=O)N3CCN(c4ncccn4)CC3)CC(=O)N[C@@H]2c2ccc(OC)cc2)cc1 | -6.0 | x | -3.8 | -6.7 | x | x | x
CC1CCC(NC(=O)c2ccc(-n3cncn3)c([N+](=O)[O-])c2)CC1 (stereo not given) | 11.4 | 12.1* | -0.4 | -6.9 | 51.8* | -4.0 | 24.4*
C=CCN(C(=O)[C@@H](CCCC)[C@@H](O)c1ccc(C(C)=O)cc1)c1ccccc1 | -10.9 | x | 0.2 | 1.0 | x | x | x
CSCC[C@H](NC(=O)c1ccc(Cl)c([N+](=O)[O-])c1)c1nc2ccccc2[nH]1 | -19.2 | 56.2* | -0.1 | 3.9 | 73.0* | 8.7 | 42.6*
COC(=O)C[C@H]1CC[C@H]2[C@H](COc3ccc(NC(=O)Nc4ccccc4F)cc3C(=O)N2C)O1 | 5.8 | x | -0.4 | 2.4 | x | x | x
O=C(NCCNC(=O)Nc1ccc(Cl)cc1)Nc1ccc(Cl)cc1 | -4.9 | 0.4 | 0.3 | 3.0 | x | x | x
CCOC(=O)c1c(N)n(CCOC(=O)c2cccs2)c2nc3ccccc3nc12 | 6.7 | 7.3* | i | i | 5.7* | 5.9 | 2.0
Cc1ccc(C2=NS(=O)(=O)N(C)C(C(=O)NCc3ccc(F)cc3)=C2)cc1 | -30.3 | 9.8* | -6.3 | -6.2 | 17.1* | -3.0 | 11.7
CCN(CC)CCCNC(=O)c1cn(C(C)c2ccccc2)nn1 (stereo not given) | 0.9 | x | -2.6 | 0.5 | x | x | x
C=CCN1C(=O)[C@@H](CC(=O)NCCc2ccccc2OC)[C@]2(C(=O)OC)CCCCC=C12 | 4.0 | x | 2.4 | 2.2 | x | x | x
CC1CCN(C(=O)c2[nH]cnc2C(=O)N(C)CCO)CC1 | 7.8 | x | 1.5 | -3.3 | x | x | x
COc1ccc2ccccc2c1C=Nn1c(-c2cc(-c3ccccc3)n[nH]2)n[nH]c1=S | 1.0 | x | -2.5 | -2.6 | x | x | x
CC(=O)N1C[C@@H](CN2C(=O)CCC2=O)[C@@H]2C[C@H]1c1ccccc1N2C | 4.5 | x | 1.1 | 2.0 | x | x | x
O=C(NCCc1nc2ccccc2[nH]1)c1ccc(F)cc1 | x | 6.4* | x | x | 10.3* | -1.4 | 1.1
COc1ccc(CNc2ncnc3c2[nH]c2ccccc23)cc1 | -20.4 | 88.4* | -10.2 | -21.7 | 94.4* | 24.0* | 73.2*
O=C(CSc1nnc(-c2cccnc2)n1-c1ccccc1)Nc1cccc2ccccc12 | 7.3 | x | 1.6 | 4.9 | x | x | x
C[C@H]1C2CC(OC(=O)NCc3ccccc3)C(C2)[C@H]2CCCCN21 (stereo not given in full) | 18.8 | x | -1.1 | -0.2 | x | x | x
Cn1c(/C(C#N)=C/Nc2ccccn2)nc2ccccc21 | 12.2 | -1.1 | -352.1 | i | x | x | x
O=C(COc1ccccc1)Nc1cc(C(F)(F)F)ccc1N1CCCC1 | 9.4 | -0.1 | -3.9 | 0.8 | x | x | x
CC(C)[C@H](NC(=O)[C@@H]1CCCN1)C(=O)N1CCC2CCN(S(=O)(=O)c3ccccc3)CC21 (stereo not given in full) | -1.0 | x | -1.0 | 3.1 | x | x | x
COC(=O)[C@]12C[C@H](CC(=O)NCc3cccc(C(F)(F)F)c3)C(=O)N(Cc3ccc(Cl)cc3Cl)C1=C[C@H](COCc1ccccc1)O[C@@H]2C | -11.7 | x | 1.7 | 2.5 | x | x | x
CCNC(=S)Nc1ccc2cn[nH]c2c1 | 9.8 | -1.4 | 1.0 | 2.2 | x | x | x
O=[N+]([O-])c1ccc(CN2CCN(Cc3c[nH]c4ccccc34)CC2)cc1 | -21.0 | 6.2* | 2.3 | -0.9 | 18.9* | 9.9 | 5.5
O=C(NCCc1nc2ccccc2[nH]1)c1ccc([N+](=O)[O-])cc1 | 3.3 | 36.0* | -0.5 | -5.6 | 58.2* | 3.7 | 29.2*
O=C(CCc1ccccc1)N[C@H]1[C@H](OCc2ccccc2)CCC[C@@]12C(=O)N(Cc1ccccc1)c1ccc(-c3ccsc3)cc12 | 2.3 | x | 3.0 | 0.9 | x | x | x
SMILES | sPLA2-III inh | Tb MetRS inh | PLC-gamma1 inh | PLC-beta3 inh | Tb MetRS conf | Jurkat tox | TbMetRS FP orth
CC(C)(C)[C@H]1C=C(C(=O)NCc2ccccc2)O[C@@H](OCCCCO)C1 | -2.0 | 0.2 | -3.4 | 1.3 | x | x | x
COc1ccc(OCCCC(=O)NCCc2nc3ccccc3[nH]2)cc1 | 4.0 | 47.6* | 0.0 | -10.6 | 70.0* | -2.9 | 32.4*
Cn1[nH]c(=O)c2ccccc2c1=O | 3.4 | 0.0 | -10.9 | -12.9 | x | x | x
O=C(NCCc1nc2ccccc2[nH]1)/C(=C/c1ccc2c(c1)OCO2)NC(=O)c1ccc(Cl)cc1Cl | -42.1 | 8.0* | 2.0 | 0.1 | 11.5* | -0.4 | 5.2
O=C(Nc1ccc(F)cc1)Nc1ccc(N2CCCC2)c(S(=O)(=O)Nc2ccccc2Cl)c1 | -0.5 | 11.3* | -17.3 | -30.7 | 26.6* | 66.6* | 44.4*
Cc1ccc(-c2cc(-c3nnc4sc(COc5ccccc5)nn34)[nH]n2)cc1 | 2.6 | x | 2.9 | -4.2 | x | x | x
Nc1nc(Nc2ccccc2)nc2ccccc12 | -1.9 | 19.0* | -6.2 | -2.1 | 30.7* | 19.6* | 17.5*
Nc1nc2ccccc2n1CCOc1ccc(F)cc1 | -5.4 | 49.3* | 2.5 | -0.8 | 72.2* | 16.9* | 44.6*
COC(=O)[C@]12C[C@H](CC(=O)NCCCCc3ccccc3)C(=O)N(CCc3ccc(OC)c(OC)c3)C1=C[C@H](C(C)C)O[C@@H]2C1CC1 | -20.6 | x | 0.9 | 4.5 | x | x | x
Brc1ccc(-c2ccc(/C=N/Nc3nc4ccccc4[nH]3)o2)cc1 | 16.8 | 11.0* | i | i | 7.9* | 11.8 | 20.4*
O=C(Nc1ccc(Cl)c(Cl)c1)c1cccc2c1-c1ccccc1C2=O | -0.3 | x | 1.1 | 2.8 | x | x | x
CCCOC1CCCN(C(=O)c2ccc(OC3CCN(C(=O)CCOC)CC3)cc2)C1 (stereo not given) | -5.0 | -0.5 | 0.4 | -5.4 | x | x | x
NC(=O)c1c(N)[nH]c(C(=O)c2ccccc2)c1-c1ccc(Br)cc1 | 17.2 | x | -10.8 | -17.6 | x | x | x
O=C(Nc1ccccc1)c1ccc(=O)n(Cc2ccc(F)c(F)c2)c1 | 5.8 | 9.6* | 4.1 | -0.4 | 17.9* | 2.6 | 5.6
Cc1ccc(C(CNC(=O)Nc2ccc(Cl)cc2)N2CCN(C)CC2)cc1 (stereo not given) | -16.3 | 8.1* | 7.2 | 6.2 | 30.1* | 9.7 | 10.4
Cc1cccc(C(=O)N2CCC(=O)N(C(COCc3ccccc3)Cc3ccccc3)CC2)c1 (stereo not given) | -0.7 | -0.3 | 15.0* | 1.4 | x | x | x
CC(C)OCCCNc1ncnc2c1[nH]c1ccccc12 | -3.8 | 74.0* | -10.5 | -14.0 | 86.8* | 38.0* | 64.1*
C(=N\Nc1nc2ccccc2[nH]1)/c1c[nH]c2ccccc12 | -17.2 | 11.9* | -10.1 | -11.8 | 25.8* | 12.8 | 47.4*
O=C(NCc1cccc(Cl)c1)c1cccc(S(=O)(=O)N2CCCC2)c1 | -4.0 | 12.9* | -1.6 | -12.7 | 42.7* | 2.4 | 26.3*
